≈ marks a conversion by molar mass, not a printed value.

Holding throughout (type): functional
One assay has as its system Staphylococcus aureus. As to the kind of experiment: Minimum inhibitory activity towards Staphylococcus aureus ATCC 25923. The method, boiled down: (§1)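 Broth microdilution in Mueller-Hinton broth, inoculum 5 × 10^5 CFU/mL. MIC taken as the lowest antibiotic concentration preventing growth, judged by absence of turbidity after 24 h at 37 °C.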
The test system of another assay is Enterococcus faecalis. As to the kind of experiment: Minimum inhibitory activity towards Enterococcus faecalis ATCC 29212. The method, boiled down:
as §1

Another assay concerns Klebsiella pneumoniae. Put plainly: Minimum inhibitory activity towards Klebsiella pneumoniae ATCC 10031. The method, boiled down:
as §1

Assay [1] is described as follows: Minimum inhibitory activity towards Bacillus subtilis ATCC 33608. The method, boiled down: as §1

On to `CC(=O)OCC1=C(C(=O)O)N2C(=O)[C@@H](NC(=O)[C@@H](Cc3ccccc3)NNC(=O)OCc3ccccc3[N+](=O)[O-])C2SC1` (some centres undefined), for which the MIC in the assay on Staphylococcus aureus was 1 µg/mL (≈ 1.63 µM); in the assay with Enterococcus faecalis, > 32 µg/mL; in the assay with Klebsiella pneumoniae, 32 µg/mL (≈ 52.2 µM); in assay [1], 2 µg/mL (≈ 3.26 µM).
